The results in this text go back to ChEMBL document CHEMBL3808349, “Antineoplastic Agents. 585. Isolation of Bridelia ferruginea Anticancer Podophyllotoxins and Synthesis of 4-Aza-podophyllotoxin Structural Modifications” (2016).

Holding throughout (format): functional
For one assay, the system named is NCI-H460. Briefly: Growth inhibition of human NCI-H460 cells measured after 48 hrs by sulforhodamine B assay. To be noted: NCI-H460, 48 h. The essentials: (§1)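 Cells were seeded in RPMI1640 with 5% fetal bovine serum and incubated 24 h before serial dilutions of sample were added. After 48 h exposure, cells were fixed with trichloroacetic acid and stained with sulforhodamine B, and optical density was read by plate reader.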
Background: Sulforhodamine B stains cellular protein and so reports cell mass.

A short description of assay [1]: Growth inhibition of human KM20L2 cells measured after 48 hrs by sulforhodamine B assay. To be noted: KM-20L2, 48 h. Put shortly: as §1
For another assay, the system named is P388. In words: Growth inhibition of mouse P388 cells measured after 48 hrs by sulforhodamine B assay. The following applies: P388, 48 h, read-out: ED50 (the source's name).
Assay [2] can be described thus: Growth inhibition of human BxPC3 cells measured after 48 hrs by sulforhodamine B assay. The following applies: BXPC-3, 48 h. The essentials: as §1
For a further assay, the system named is MCF7. In words: Growth inhibition of human MCF7 cells measured after 48 hrs by sulforhodamine B assay. To be noted: MCF7, 48 h. Put shortly: as §1
A short description of assay [3]: Growth inhibition of human SF268 cells measured after 48 hrs by sulforhodamine B assay. To be noted: SF-268, 48 h. Put shortly:
as §1

Assay [4] in a line: Growth inhibition of human DU145 cells measured after 48 hrs by sulforhodamine B assay. The following applies: DU-145, 48 h. Put shortly: as §1

≈ marks a conversion by molar mass, not a printed value.

Broadly, the GI50 is the concentration that inhibits growth by half. `COc1cc([C@@H]2c3cc4c(cc3C[C@H]3COC(=O)[C@@H]32)OCO4)cc(OC)c1OC` [DESOXYPODOPHYLLOTOXIN]: the GI50 came to 1.8 ng/mL (≈ 4.52 nM) in the assay with NCI-H460; 1.4 ng/mL (≈ 3.51 nM) in assay [1]; 0.44 ng/mL (≈ 1.1 nM) in assay [2]; 2.7 ng/mL (≈ 6.78 nM) in the assay with MCF7; 0.56 ng/mL (≈ 1.41 nM) in assay [3]; 1.7 ng/mL (≈ 4.27 nM) in assay [4]. Moreover, the EC50 in the assay on P388 is 0.029 µg/mL (≈ 72.8 nM).
